Measured values from different studies.
Compare with care: the assays were run in different laboratories. Converted amounts (≈) assume the structure as drawn.

Structure (SMILES)	tested on	assay	setting	endpoint	result
C[C@@H]1O[C@@H](OC[C@H]2O[C@@H](Oc3c(-c4ccc(O)c(O)c4)oc4cc(O)cc(O)c4c3=O)[C@H](O)[C@@H](O)[C@@H]2O)[C@H](O)[C@H](O)[C@H]1O	Streptococcus mutans	microbial growth, disc diffusion	500 µg/disc	inhibition zone	14 mm
CC1(C)S[C@@H]2[C@H](NC(=O)[C@H](N)c3ccccc3)C(=O)N2[C@H]1C(=O)O	Streptococcus pyogenes	microbial growth	clinical isolate	MIC90	0.5 µg/mL (≈ 1.43 µM)
Oc1cc(O)c2c(c1)O[C@H](c1cc(O)c(O)c(O)c1)[C@@H](O)C2	Streptococcus mutans	microbial growth, broth dilution	24 h	MIC	100 µg/mL (≈ 327 µM)
CN[C@H](CC(C)C)C(=O)N[C@H]1C(=O)N[C@@H](CC(N)=O)C(=O)N[C@H]2C(=O)N[C@H]3C(=O)N[C@H](C(=O)N[C@H](C(=O)O)c4cc(O)cc(O)c4-c4cc3ccc4O)[C@H](O)c3ccc(c(Cl)c3)Oc3cc2cc(c3O[C@@H]2O[C@H](CO)[C@@H](O)[C@H](O)[C@H]2O[C@H]2C[C@](C)(N)[C@H](O)[C@H](C)O2)Oc2ccc(cc2Cl)[C@H]1O	Streptococcus pyogenes	microbial growth	clinical isolate	MIC90	1 µg/mL (≈ 0.69 µM)
NCCC(=O)Nc1ccccc1/N=c1\cc(-c2ccc3oc(N)nc3c2)oc2ccccc12	HCT-116	cell growth or viability, CCK-8	1 µM	inhibition	42.7%
CCOc1ccc(Nc2c3c(nc4ccccc24)CCC3)cc1	Leishmania infantum	parasite growth, MTT	promastigote	EC50	645 nM
NCCCC(=O)Nc1ccccc1/N=c1\cc(-c2ccc3c(c2)OCO3)oc2ccccc12	HCT-116	cell growth or viability, CCK-8	1 µM	inhibition	6.97%
O=C1OC[C@H]2OC(O)[C@H](O)[C@@H](O)[C@@H]2OC(=O)c2cc(O)c(O)c(O)c2-c2c(O)c(O)c3oc(=O)c4c(c(O)c(O)c5oc(=O)c2c3c54)-c2c1cc(O)c(O)c2O (mixture of isomers)	Streptococcus mutans	microbial killing, broth dilution	–	MBC	400 µg/mL
C[C@@H]1[C@H](O)[C@@H](C)/C=C/C=C/C=C/C=C/C=C/C=C/C=C/[C@H](O[C@@H]2O[C@H](C)[C@@H](O)[C@H](N)[C@@H]2O)C[C@@H]2O[C@](O)(C[C@@H](O)C[C@@H](O)[C@H](O)CC[C@@H](O)C[C@@H](O)CC(=O)O[C@H]1C)C[C@H](O)[C@H]2C(=O)O	Leishmania infantum	parasite growth, MTT	promastigote	IC50	1490 nM
Cc1nc(Nc2ncc(C(=O)Nc3c(C)cccc3Cl)s2)cc(N2CC[C@H](O)C2)n1	DOHH-2	cell growth or viability, ATP luminescence	10 µM, 72 h	inhibition	86%
NCCCCC(=O)Nc1ccccc1/N=c1\cc(-c2ccc3c(c2)OCO3)oc2ccccc12	HCT-116	cell growth or viability, CCK-8	1 µM	inhibition	3.02%
c1ccc(Oc2ccc(Nc3c4c(nc5ccccc35)CCC4)cc2)cc1	Leishmania infantum	parasite growth, MTT	promastigote	EC50	539 nM
O=c1oc2c(O)c(O)cc3c(=O)oc4c(O)c(O)cc1c4c23	Streptococcus mutans	microbial killing, broth dilution	–	MBC	200 µg/mL (≈ 662 µM)
Nc1nc2ccc(-c3c/c(=N\c4ccccc4NC(=O)CCN4CCOCC4)c4ccccc4o3)cc2o1	HCT-116	cell growth or viability, CCK-8	1 µM	inhibition	-4.11%
C[C@H](Nc1ccc2c(c1)OCCn1cc(N3C(=O)OC[C@H]3C(F)F)nc1-2)C(N)=O	KYSE-510	cell growth or viability, ATP luminescence	5 days	EC50	87.8 nM
CS(=O)(=O)NCCC(=O)Nc1ccccc1/N=c1\cc(-c2ccc3nc(N)oc3c2)oc2ccccc12	HCT-116	cell growth or viability, CCK-8	1 µM	inhibition	3.17%
COc1ccc(NC(=O)Nc2ccc(-c3cn(Cc4ccc(Cl)cc4)nn3)cc2)cc1	PC-9	cell growth or viability, CCK-8	50 µM, 72 h	viability	87.3%
COc1ccc2/c(=N/c3ccccc3NC(=O)CN)cc(-c3ccc4c(c3)OCCO4)oc2c1	HCT-116	cell growth or viability, CCK-8	1 µM	inhibition	11.4%
O=C(O[C@@H]1O[C@@H]2COC(=O)c3cc(O)c(O)c(O)c3-c3c(cc(O)c(O)c3O)C(=O)O[C@H]([C@H]1O)[C@@H]2O)c1cc(O)c(O)c(O)c1	Streptococcus mutans	microbial growth, broth dilution	24 h	MIC	200 µg/mL (≈ 315 µM)
